Measured values taken from ChEMBL document CHEMBL1123747, “N-methyl derivatives of the 5-HT2 agonist 1-(4-bromo-2,5-dimethoxyphenyl)-2-aminopropane” (J Med Chem, 1987).
Active and inactive are the calls of the source. The calls are words filed in the database; no cut-off is given here.

Key:
Rattus norvegicus [1] = species: Rattus norvegicus; experiment: The number of animals responding per number of animals receiving the drug(3/5) in the stimulus-generation studies was calculated at dose 6.0 mg / kg; type: functional
Procedure, shortened: (§1)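 Male Sprague-Dawley rats were trained to discriminate 0.2 mg/kg ip training drug from saline (two levers, VI 15-s, milk reward). Test doses were given ip 15 min pre-session in random order to groups of 3–6. In the 2.5-min extinction session, rats making fewer than five total responses were counted as disrupted. N is animals responding over animals dosed.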

Rattus norvegicus [2] = species: Rattus norvegicus; experiment: The number of responses made on the (R)(-)-DOB appropriate level, generation studies was calculated at dose 7.5 mg / kg; type: functional
Procedure, shortened: (§2)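 Male Sprague-Dawley rats (n = 6) were trained on a two-lever operant task for sweetened-milk reward to discriminate 0.2 mg/kg (R)-(-)-DOB-HCl ip from 1.0 mL/kg 0.9% saline, with a VI 15-s schedule and 15-min sessions. Test doses were given ip 15 min before a 2.5-min extinction session, in random order, to groups of 3-6 rats. Read-out was % drug-lever responses; fewer than five total responses counted as disrupted.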

Rattus norvegicus [3] = species: Rattus norvegicus; experiment: The mean responses per minute during the 2.5 min extinction session in the stimulus-generation studies was calculated at dose 6.0 mg / kg; type: functional
Procedure, shortened: (§3)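 Rats were trained on a two-lever drug-versus-saline discrimination (0.2 mg/kg ip training dose, VI 15-s, food reward). Challenge doses were given ip 15 min before a 2.5-min extinction test, in random order, to groups of 3–6 rats, with at least three training sessions between tests. Response rate is responses per minute over the extinction session.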

Rattus norvegicus [4] = species: Rattus norvegicus; experiment: The number of responses made on the (R)(-)-DOB appropriate level as a percent of total responses made during the 2.5 min extinction session in the stimulus-generation studies was calculated at dose 2.2 mg / kg; type: functional; procedure, shortened: as §2
Rattus norvegicus [5] = species: Rattus norvegicus; experiment: The number of animals responding per number of animals receiving the drug(3/5) in the stimulus-generation studies was calculated at dose 7.5 mg / kg; type: functional; procedure, shortened: as §1
Rattus norvegicus [6] = species: Rattus norvegicus; experiment: The number of animals responding per number of animals receiving the drug(4/6) in the stimulus-generation studies was calculated at dose 4.0 mg / kg; type: functional; procedure, shortened: as §2
Rattus norvegicus [7] = species: Rattus norvegicus; experiment: The number of responses made on the (R)(-)-DOB appropriate level as a percent of total responses made during the 2.5 min extinction session in the stimulus-generation studies was calculated at dose 6.0 mg / kg; type: functional; procedure, shortened: as §2
Rattus norvegicus [8] = species: Rattus norvegicus; experiment: The mean responses per minute during the 2.5 min extinction session in the stimulus-generation studies was calculated at dose 7.5 mg / kg; type: functional; procedure, shortened: as §3
[9] = biological target: T1, Serotonin 2 (5-HT2) receptor (Rattus norvegicus, UniProt P30994+P08909+P14842); experiment: Affinity towards [3H]- ketanserin-labeled 5-hydroxytryptamine 2 receptor sites in rat cortical homogenates
Procedure, shortened: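 Label was 0.4 nM [3H]ketanserin, with 11 competitor concentrations run in triplicate and nonspecific binding defined by 1 μM cinanserin. Bound ligand was filtered onto glass fibre and counted by scintillation. IC50 came from nonlinear regression; Ki = IC50/(1+[D]/KD).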

Rattus norvegicus [10] = species: Rattus norvegicus; experiment: The number of animals responding per number of animals receiving the drug(1/4) in the stimulus-generation studies was calculated at dose 8.5 mg / kg; type: functional; procedure, shortened: as §1
Rattus norvegicus [11] = species: Rattus norvegicus; experiment: The number of responses made on the (R)(-)-DOB appropriate level, generation studies was calculated at dose 4.0 mg / kg; type: functional; procedure, shortened: as §2
Rattus norvegicus [12] = species: Rattus norvegicus; experiment: The mean responses per minute during the 2.5 min extinction session in the stimulus-generation studies was calculated at dose 7.8 mg / kg; type: functional; procedure, shortened: as §3
Rattus norvegicus [13] = species: Rattus norvegicus; experiment: The mean responses per minute during the 2.5 min extinction session in the stimulus-generation studies was calculated at dose 2.2 mg / kg; type: functional; procedure, shortened: as §3
[14] = biological target: T1, Serotonin 2 (5-HT2) receptor; experiment: Affinity towards [3H]- DOB -labeled 5-hydroxytryptamine 2 receptor sites in rat cortical homogenates
Rattus norvegicus [15] = species: Rattus norvegicus; experiment: The number of animals responding per number of animals receiving the drug(3/4) in the stimulus-generation studies was calculated at dose 0.3 mg / kg; type: functional
Rattus norvegicus [16] = species: Rattus norvegicus; experiment: The number of animals responding per number of animals receiving the drug(3/5) in the stimulus-generation studies was calculated at dose 7.8 mg / kg; type: functional; procedure, shortened: as §1
Rattus norvegicus [17] = species: Rattus norvegicus; experiment: The number of responses made on the (R)(-)-DOB appropriate level, generation studies was calculated at dose 8.5 mg / kg; NR means not responding; type: functional, organism-based; parameters: dose 8.5 mg / kg; procedure, shortened: as §2
Rattus norvegicus [18] = species: Rattus norvegicus; experiment: The mean responses per minute during the 2.5 min extinction session in the stimulus-generation studies was calculated at dose 4.0 mg / kg; type: functional; procedure, shortened: as §3
Rattus norvegicus [19] = species: Rattus norvegicus; experiment: The compound was tested for effective dose ( ED 50) against stimulus generation with rats trained to discriminate (R) (-)-DOB from saline.; type: functional
Procedure, shortened: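 Male Sprague-Dawley rats (n = 6) on a two-lever operant task for sweetened milk, VI 15-s schedule. Trained to discriminate 0.2 mg/kg ip training drug from 1.0 mL/kg 0.9% saline, 15 min pre-session. Test doses were given ip in random order to groups of 3–6, with 15-min pretreatment and a 2.5-min extinction session. ED50 was calculated from dose-response data.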

Rattus norvegicus [20] = species: Rattus norvegicus; experiment: The number of responses made on the (R)(-)-DOB appropriate level, generation studies was calculated at dose 2.0 mg / kg; type: functional; procedure, shortened: as §2
Rattus norvegicus [21] = species: Rattus norvegicus; experiment: The mean responses per minute during the 2.5 min extinction session in the stimulus-generation studies was calculated at dose 2.0 mg / kg; type: functional; procedure, shortened: as §3
Rattus norvegicus [22] = experiment: The number of animals responding per number of animals receiving the drug in the stimulus-generation studies was calculated at dose 2.2 mg/kg; type: functional; procedure, shortened: as §1
Rattus norvegicus [23] = species: Rattus norvegicus; experiment: The number of responses made on the (R)(-)-DOB appropriate level, generation studies was calculated at dose 7.8 mg / kg; type: functional; procedure, shortened: as §2

COc1cc(CC(C)N(C)C)c(OC)cc1Br (stereo not drawn)
No. of animals responding/animals receiving drug (Rattus norvegicus [1]): 3 | Responding (Rattus norvegicus [2]): 64% | Response rate (Rattus norvegicus [3]): 8.1 | Responding (Rattus norvegicus [4]): 6% | No. of animals responding/animals receiving drug (Rattus norvegicus [5]): 3 | No. of animals responding/animals receiving drug (Rattus norvegicus [6]): 4 | Responding (Rattus norvegicus [7]): 38% | Response rate (Rattus norvegicus [8]): 6.8 | Ki [9]: 0.38 µM | No. of animals responding/animals receiving drug (Rattus norvegicus [10]): 1 | Responding (Rattus norvegicus [11]): 29% | Response rate (Rattus norvegicus [12]): 4.5 | Response rate (Rattus norvegicus [13]): 14.8 | Ki [14]: 0.094 µM | No. of animals responding/animals receiving drug (Rattus norvegicus [15]): 3 | No. of animals responding/animals receiving drug (Rattus norvegicus [16]): 3 | Responding (Rattus norvegicus [17]): inactive | Response rate (Rattus norvegicus [18]): 10.1 | ED50 (Rattus norvegicus [19]): 5.36 mg/kg | Responding (Rattus norvegicus [20]): 23% | Response rate (Rattus norvegicus [21]): 14.6 | No. of animals responding/animals receiving drug (Rattus norvegicus [22]): 5 | Responding (Rattus norvegicus [23]): 86%
